ChEMBL document CHEMBL1124943, “Alkylation of DNA by C-10 of 2,7-diaminomitosene” (1990)

Assays:
Type in all cases: functional
[1] = test system: Nucleic Acid; assay: Ability to […] breaks induced by ionozing radiation on exposure for 1 hr at a concentration of 100 ug/mL
How it was run: (§1)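 Murine L-1210 cells were prelabelled with [2-14C]thymidine (2.0 μCi) for 4 doublings (48 h), then chased 24 h in unlabelled medium. They were exposed 1 h at 37 °C, washed twice at 4 °C, and 10^6 cells were lysed on PVC filters (SDS/glycine/EDTA, pH 10.0). Lysates were digested 1 h with proteinase K (0.5 mg/mL), then alkaline-eluted (pH 12.1) for 15 h. First-order elution rates were converted to rad equivalents against ionizing-radiation standards. Values are the mean of three determinations, or duplicates where marked.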

[2] = test system: Nucleic Acid; assay: Ability to […] breaks induced by ionozing radiation on exposure for 1 hr at a concentration of 50 ug/mL; how it was run: as §1
[3] = test system: Nucleic Acid; assay: Ability to […] breaks induced by ionozing radiation on exposure for 1 hr at a concentration of 500 ug/mL; how it was run: as §1
[4] = test system: Nucleic Acid; assay: Ability to […] breaks induced by ionozing radiation on exposure for 1 hr at a concentration of 10 ug/mL; how it was run: as §1
[5] = test system: L1210; assay: Survival of L-1210 leukemia cells upon exposure to the compound for 1 hr at a concentration of 50ug/mL, measured in colony forming units.; conditions: Mus musculus, L1210, 1 h; read-out: Survival
[6] = test system: L1210; assay: Survival of L-1210 leukemia cells upon exposure to the compound for 1 hr at a concentration of 100ug/mL, measured in colony forming units.; conditions: Mus musculus, L1210, 1 h; read-out: Survival
[7] = test system: L1210; assay: Survival of L-1210 leukemia cells upon exposure to the compound for 1 hr at a concentration of 10ug/mL, measured in colony forming units.; conditions: Mus musculus, L1210, 1 h; read-out: Survival
[8] = test system: L1210; assay: Survival of L-1210 leukemia cells upon exposure to the compound for 1 hr at a concentration of 500ug/mL, measured in colony forming units.; conditions: Mus musculus, L1210, 1 h; read-out: Survival
[9] = test system: L1210; assay: Survival of L-1210 leukemia cells upon exposure to the compound for 1 hr at a concentration of 1ug/mL, measured in colony forming units.; conditions: Mus musculus, L1210, 1 h; read-out: Survival
[10] = test system: Nucleic Acid; assay: Ability to […] breaks induced by ionozing radiation on exposure for 1 hr at a concentration of 250 ug/mL; how it was run: as §1
[11] = test system: L1210; assay: Survival of L-1210 leukemia cells upon exposure to the compound for 1 hr at a concentration of 250ug/mL, measured in colony forming units.; conditions: Mus musculus, L1210, 1 h; read-out: Survival
[12] = tested as the 18O-labelled form

| SMILES | DNA single strand breaks [1, 12] | DNA single strand breaks [2, 12] | DNA single strand breaks [3, 12] | DNA single strand breaks [4, 12] | viability at 50 µg/mL [5] | DNA single strand breaks [1] | DNA single strand breaks [2] | viability at 100 µg/mL [6] | DNA single strand breaks [4] | viability at 10 µg/mL [7] | viability at 500 µg/mL [8] | viability at 1 µg/mL [9] | DNA single strand breaks [3] | DNA single strand breaks [10] | viability at 250 µg/mL [11] |
| --- | --- | --- | --- | --- | --- | --- | --- | --- | --- | --- | --- | --- | --- | --- | --- |
| CC1=C(N)C(=O)c2c(COC(N)=O)c3n(c2C1=O)CC(N)C3O (stereo not given) | 50 rad equiv | 0 rad equiv | 395 rad equiv | 0 rad equiv |  |  |  |  |  |  |  |  |  |  |  |
| COS(C)(=O)=O [METHANESULFONIC ACID METHYL ESTER] |  |  |  |  | 32% | 2150 rad equiv | 935 rad equiv | 0.2% | 583 rad equiv | 100% |  |  |  |  |  |
| CC1=C(N)C(=O)c2c(COC(N)=O)c3n(c2C1=O)CC(N)C3[18OH] (stereo not given) |  |  |  |  | 2% |  |  | 0% |  | 81% | 0% | 100% |  |  |  |
| CC1=C(N)C(=O)c2c(COC(N)=O)c3n(c2C1=O)CC(N)C3 (stereo not given) |  |  |  |  | 43% | 320 rad equiv | 110 rad equiv | 8% | 0 rad equiv | 100% | 0% |  | 535 rad equiv | 470 rad equiv | 0.9% |
